Reference: ChEMBL document CHEMBL3272255, “Substituted alpah-methylbenzyl and tricyclic arylalkyl lactamimides as inhibitors of blood platelet aggregation” (J Med Chem, 1976)

Experiments:
[1] = Antiplatelet activity in human platelet rich plasma assessed as inhibition of ADP-induced platelet aggregation at 30 ug/ml after 20 mins by aggregometric analysis relative to control; assay type: functional
Procedure, shortened: (§1)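 Human blood came from fasting donors who had taken no drugs for 5 days. It was citrated 1:9 with 3.8% sodium citrate. PRP was prepared at 100g for 10 min and PPP at 1500g for 15 min, and PRP was diluted with autologous PPP to 400000 platelets/mm³. Compound or saline control was incubated 20 min at 37°, then ADP was added at 2 μg/ml final. Percent inhibition was calculated from maximal ΔT, test vs control.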

[2] = Antiplatelet activity in human platelet rich plasma assessed as inhibition of ADP-induced platelet aggregation at 10 ug/ml after 20 mins by aggregometric analysis relative to control; assay type: functional; procedure, shortened: as §1
[3] = Antiplatelet activity in human platelet rich plasma assessed as inhibition of platelet factor-3 release at 100 ug/ml after 20 mins relative to control; assay type: functional
Procedure, shortened: (§2)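 Test compound solution was incubated in human citrated PRP at 37° for 20 min. PF3 activity was then measured by a modified Stypven test, with plasma diluted 1:10.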

[4] = Antiplatelet activity in human platelet rich plasma assessed as inhibition of platelet factor-3 release at 30 ug/ml after 20 mins relative to control; assay type: functional; procedure, shortened: as §2
[5] = Antiplatelet activity in human platelet rich plasma assessed as platelet factor-3 release at 300 ug/ml after 20 mins relative to control
[6] = Antiplatelet activity in human platelet rich plasma assessed as inhibition of ADP-induced platelet aggregation at 100 ug/ml after 20 mins by aggregometric analysis relative to control; assay type: functional; procedure, shortened: as §1
[7] = test system: Cavia porcellus; experiment: Antiplatelet activity in guinea pig assessed as inhibition of 0.8 ug/ml ADP-induced platelet aggregation measured as area between aggregation curve and baseline transmittance at 30 mg/kg, po for 4 days measured at 2 hrs post last dose by aggregometric analysis relative to control; assay type: functional
Procedure, shortened: (§3)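 Guinea pigs were dosed by stomach tube at the stated dose daily for 4 days, with an untreated control group kept in parallel. Blood was taken by heart puncture 2 h after the last dose, and citrated PRP was isolated and adjusted. ADP was added in vitro. Total response was the area between the aggregation curve and baseline transmittance over 5 min, measured by planimeter. Percent inhibition came from group-average total response, treated vs control.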

[8] = test system: Cavia porcellus; experiment: Antiplatelet activity in guinea pig assessed as inhibition of 0.45 ug/ml ADP-induced platelet aggregation measured as change in light transmittance at 30 mg/kg, po for 4 days measured at 2 hrs post last dose by aggregometric analysis relative to control; assay type: functional
Procedure, shortened: (§4)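 Dosing was oral by stomach tube for 4 days, alongside an untreated control group. Blood was drawn by heart puncture 2 h after the final dose, then citrated PRP was isolated and adjusted for aggregometry. ADP was added in vitro at the stated concentration. The read-out was the maximum increase in light transmittance (ΔT); group means were compared, treated vs control.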

[9] = test system: Cavia porcellus; experiment: Antiplatelet activity in guinea pig assessed as inhibition of 0.45 ug/ml ADP-induced platelet aggregation measured as area between aggregation curve and baseline transmittance at 30 mg/kg, po for 4 days measured at 2 hrs post last dose by aggregometric analysis relative to control; assay type: functional; procedure, shortened: as §3
[10] = test system: Cavia porcellus; experiment: Antiplatelet activity in guinea pig assessed as inhibition of 0.8 ug/ml ADP-induced platelet aggregation measured as area between aggregation curve and baseline transmittance at 100 mg/kg, po for 4 days measured at 2 hrs post last dose by aggregometric analysis relative to control; assay type: functional; procedure, shortened: as §3
[11] = test system: Cavia porcellus; experiment: Antiplatelet activity in guinea pig assessed as 0.45 ug/ml ADP-induced platelet aggregation measured as change in light transmittance at 100 mg/kg, po for 4 days measured at 2 hrs post last dose by aggregometric analysis
[12] = test system: Cavia porcellus; experiment: Antiplatelet activity in guinea pig assessed as inhibition of 0.8 ug/ml ADP-induced platelet aggregation measured as change in light transmittance at 30 mg/kg, po for 4 days measured at 2 hrs post last dose by aggregometric analysis relative to control; assay type: functional; procedure, shortened: as §4
[13] = test system: Cavia porcellus; experiment: Antiplatelet activity in guinea pig assessed as inhibition of 0.8 ug/ml ADP-induced platelet aggregation measured as change in light transmittance at 100 mg/kg, po for 4 days measured at 2 hrs post last dose by aggregometric analysis relative to control; assay type: functional; procedure, shortened: as §4
[14] = test system: Cavia porcellus; experiment: Antiplatelet activity in guinea pig assessed as inhibition of 0.45 ug/ml ADP-induced platelet aggregation measured as area between aggregation curve and baseline transmittance at 100 mg/kg, po for 4 days measured at 2 hrs post last dose by aggregometric analysis relative to control; assay type: functional; procedure, shortened: as §3
[15] = test system: Cavia porcellus; experiment: Antiplatelet activity in guinea pig assessed as inhibition of 0.8 ug/ml ADP-induced platelet aggregation measured as area between aggregation curve and baseline transmittance at 10 mg/kg, po for 4 days measured at 2 hrs post last dose by aggregometric analysis relative to control; assay type: functional; procedure, shortened: as §3
[16] = test system: Cavia porcellus; experiment: Antiplatelet activity in guinea pig assessed as inhibition of 0.8 ug/ml ADP-induced platelet aggregation measured as change in light transmittance at 100 mg/kg, po for 1 day by aggregometric analysis relative to control; assay type: functional; details: 24 h
[17] = test system: Cavia porcellus; experiment: Antiplatelet activity in guinea pig assessed as 0.45 ug/ml ADP-induced platelet aggregation measured as change in light transmittance at 100 mg/kg, po for 1 day by aggregometric analysis; details: 24 h
[18] = test system: Cavia porcellus; experiment: Antiplatelet activity in guinea pig assessed as inhibition of 0.8 ug/ml ADP-induced platelet aggregation measured as area between aggregation curve and baseline transmittance at 100 mg/kg, po for 1 day by aggregometric analysis relative to control; assay type: functional; details: 24 h
[19] = test system: Cavia porcellus; experiment: Antiplatelet activity in guinea pig assessed as inhibition of 0.25 ug/ml ADP-induced platelet aggregation measured as area between aggregation curve and baseline transmittance at 30 mg/kg, po for 4 days measured at 2 hrs post last dose by aggregometric analysis relative to control; assay type: functional; procedure, shortened: as §3
[20] = test system: Cavia porcellus; experiment: Antiplatelet activity in guinea pig assessed as inhibition of 0.35 ug/ml ADP-induced platelet aggregation measured as change in light transmittance at 30 mg/kg, po for 4 days measured at 2 hrs post last dose by aggregometric analysis relative to control; assay type: functional; procedure, shortened: as §4
[21] = test system: Cavia porcellus; experiment: Antiplatelet activity in guinea pig assessed as inhibition of 0.25 ug/ml ADP-induced platelet aggregation measured as change in light transmittance at 30 mg/kg, po for 4 days measured at 2 hrs post last dose by aggregometric analysis relative to control; assay type: functional; procedure, shortened: as §4
[22] = test system: Cavia porcellus; experiment: Antiplatelet activity in guinea pig assessed as inhibition of 0.35 ug/ml ADP-induced platelet aggregation measured as area between aggregation curve and baseline transmittance at 30 mg/kg, po for 4 days measured at 2 hrs post last dose by aggregometric analysis relative to control; assay type: functional; procedure, shortened: as §3
[23] = test system: Cavia porcellus; experiment: Antiplatelet activity in guinea pig assessed as inhibition of 0.45 ug/ml ADP-induced platelet aggregation measured as area between aggregation curve and baseline transmittance at 100 mg/kg, po for 1 day by aggregometric analysis relative to control; assay type: functional; details: 24 h
[24] = test system: Cavia porcellus; experiment: Toxicity in guinea pig assessed as mortality at 300 mg/kg, po measured after third dose; assay type: organism-based; parameters: dose 300 mg/kg, route oral; details: in vivo
[25] = test system: Cavia porcellus; experiment: Antiplatelet activity in guinea pig assessed as inhibition of 0.8 ug/ml ADP-induced platelet aggregation measured as change in light transmittance at 10 mg/kg, po for 4 days measured at 2 hrs post last dose by aggregometric analysis relative to control; assay type: functional; procedure, shortened: as §4
[26] = test system: Cavia porcellus; experiment: Antiplatelet activity in guinea pig assessed as inhibition of 0.4 ug/ml ADP-induced platelet aggregation measured as area between aggregation curve and baseline transmittance at 10 mg/kg, po for 4 days measured at 2 hrs post last dose by aggregometric analysis relative to control; assay type: functional; procedure, shortened: as §3
[27] = test system: Cavia porcellus; experiment: Antiplatelet activity in guinea pig assessed as inhibition of 0.4 ug/ml ADP-induced platelet aggregation measured as change in light transmittance at 10 mg/kg, po for 4 days measured at 2 hrs post last dose by aggregometric analysis relative to control; assay type: functional; procedure, shortened: as §4

## O=C(CO)OC(CC1CCCCN1)c1ccc(C=C2c3ccccc3-c3ccccc32)cc1 (configuration not stated)
[1]
  inhibition at 30 µg/mL: 28%
[2]
  inhibition at 10 µg/mL: 1%
[3]
  %max: 0.162%
[4]
  %max: 0.003%
[5]
  %max: 0.747%
[6]
  inhibition at 100 µg/mL: 99%

## CC(/N=C1\CCCCCN1)c1ccc2sc3ccccc3c2c1.Cl (configuration not stated)
[7]
  inhibition in vivo at 30 mg/kg: 3%
[8]
  ΔT % at 30 mg/kg: 20.4%
[9]
  inhibition in vivo at 30 mg/kg: 0%
[10]
  inhibition in vivo at 100 mg/kg: 0%
[11]
  ΔT % at 100 mg/kg: 32%
[12]
  ΔT % at 30 mg/kg: 43.6%
[1]
  inhibition at 30 µg/mL: 52%
[2]
  inhibition at 10 µg/mL: 2%
[3]
  %max: 0.013%
[13]
  ΔT % at 100 mg/kg: 53.6%
[5]
  %max: 0.18%
[14]
  inhibition in vivo at 100 mg/kg: 0%
[6]
  inhibition at 100 µg/mL: 100%

## CC(/N=C1\CCCCCN1)c1ccc(CCc2ccccc2)cc1.Cl (configuration not stated)
[1]
  inhibition at 30 µg/mL: 37%
[2]
  inhibition at 10 µg/mL: 8%
[3]
  %max: 0.013%
[4]
  %max: 0%
[5]
  %max: 0.91%
[6]
  inhibition at 100 µg/mL: 78%

## CCCC(C/N=C1/CCCCCN1)(c1ccccc1)c1ccccc1.Cl
[7]
  inhibition in vivo at 30 mg/kg: 14%
[15]
  inhibition in vivo at 10 mg/kg: 26%
[16]
  ΔT % at 100 mg/kg: 36%
[8]
  ΔT % at 30 mg/kg: 19.7%
[9]
  inhibition in vivo at 30 mg/kg: 18%
[17]
  ΔT % at 100 mg/kg: 21.4%
[10]
  inhibition in vivo at 100 mg/kg: 20%
[11]
  ΔT % at 100 mg/kg: 34.3%
[12]
  ΔT % at 30 mg/kg: 35.3%
[18]
  inhibition in vivo at 100 mg/kg: 12%
[1]
  inhibition at 30 µg/mL: 57%
[19]
  inhibition in vivo at 30 mg/kg: 63%
[2]
  inhibition at 10 µg/mL: 1%
[13]
  ΔT % at 100 mg/kg: 62.7%
[20]
  ΔT % at 30 mg/kg: 24.8%
[21]
  ΔT % at 30 mg/kg: 21.2%
[5]
  %max: 0.13%
[22]
  inhibition in vivo at 30 mg/kg: 55%
[23]
  inhibition in vivo at 100 mg/kg: 13%
[24]
  Activity: Toxic
[25]
  ΔT % at 10 mg/kg: 35.2%
[14]
  inhibition in vivo at 100 mg/kg: 70%
[26]
  inhibition in vivo at 10 mg/kg: 21%
[6]
  inhibition at 100 µg/mL: 100%
[27]
  ΔT % at 10 mg/kg: 14.6%

## CC(/N=C1/CCCCCN1)c1cccc2ccccc12.Cl (configuration not stated)
[7]
  inhibition in vivo at 30 mg/kg: 0%
[8]
  ΔT % at 30 mg/kg: 7%
[9]
  inhibition in vivo at 30 mg/kg: 33%
[10]
  inhibition in vivo at 100 mg/kg: 0%
[11]
  ΔT % at 100 mg/kg: 7.1%
[12]
  ΔT % at 30 mg/kg: 29%
[1]
  inhibition at 30 µg/mL: 46%
[2]
  inhibition at 10 µg/mL: 0%
[3]
  %max: 0.003%
[13]
  ΔT % at 100 mg/kg: 21.6%
[5]
  %max: 0.037%
[24]
  Activity: Toxic
[14]
  inhibition in vivo at 100 mg/kg: 0%
[6]
  inhibition at 100 µg/mL: 70%

## CC(/N=C1\CCCCCN1)c1ccc(Oc2ccccc2)cc1.Cl (configuration not stated)
[7]
  inhibition in vivo at 30 mg/kg: 38%
[8]
  ΔT % at 30 mg/kg: 24.4%
[9]
  inhibition in vivo at 30 mg/kg: 53%
[10]
  inhibition in vivo at 100 mg/kg: 8%
[11]
  ΔT % at 100 mg/kg: 17.7%
[12]
  ΔT % at 30 mg/kg: 42.2%
[1]
  inhibition at 30 µg/mL: 25%
[2]
  inhibition at 10 µg/mL: 15%
[3]
  %max: 0.01%
[13]
  ΔT % at 100 mg/kg: 49%
[5]
  %max: 0.26%
[14]
  inhibition in vivo at 100 mg/kg: 29%
[6]
  inhibition at 100 µg/mL: 100%
